Reference: ChEMBL document CHEMBL1147092, “Pharmacokinetic/pharmacodynamic factors influencing emergence of resistance to linezolid in an in vitro model” (Antimicrob Agents Chemother, 2007)
In brackets after ≈: the same amount, converted by molar mass.

Legend:
Enterococcus faecium [1] = experiment: Antibacterial activity against vancomycin-resistant Enterococcus faecium ATCC 700221 by microdilution method; type: functional
Method in brief: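 Standard broth microdilution in cation-adjusted Mueller-Hinton broth, run in four replicates at baseline. Before testing, the strain was held at −80°C in tryptone soy broth with 20% glycerol and subcultured on horse blood agar for 24 h at 35°C.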

[2] = Half life for simulated intermittent-dosage regimen at 600 mg every 12 hrs using in vitro PK/PD model
[3] = Half life for simulated intermittent-dosage regimen at 120 mg every 12 hrs using in vitro PK/PD model
Staphylococcus aureus [4] = experiment: Bactericidal activity against methicillin-resistant Staphylococcus aureus ATCC 43300 assessed as reduction of CFU using in vitro PK/PD model with human dosage regimen 600 mg every 12 hrs after 24 hrs; type: functional
Method in brief: (§1)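 Flow-through central chamber of BHI broth at 37°C, with pumped clearance set for a 5-h half-life (volume of distribution 290 ml). Exponential-phase inoculum was 10^6 CFU/ml, in duplicate, with growth controls. Samples taken 0–72 h were diluted in saline, plated on nutrient agar and incubated 37°C for 24 h; quantification limit 50 CFU/ml. Drug levels were checked by HPLC. Reduction is the log10 CFU/ml fall.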

Staphylococcus aureus [5] = experiment: Bactericidal activity against heteroresistant vancomycin-intermediate Staphylococcus aureus Mu3 assessed as reduction of CFU using in vitro PK/PD model with human dosage regimen 600 mg every 12 hrs after 24 hrs; type: functional; method in brief: as §1
Staphylococcus aureus [6] = experiment: Bactericidal activity against vancomycin-intermediate Staphylococcus aureus Mu50 assessed as reduction of CFU using in vitro PK/PD model with human dosage regimen 600 mg every 12 hrs after 24 hrs; type: functional
Method in brief: (§2)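 Flow-through in vitro PK/PD model in BHI broth at 37°C, 5-h half-life (Vd 290 ml); exponential-phase inoculum 10^6 CFU/ml, duplicates with growth controls. […] Viable counts by saline dilution, plating on nutrient agar, 37°C 24 h; bactericidal = >3-log10 CFU/ml drop.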

Enterococcus faecium [7] = experiment: Bactericidal activity against vancomycin-resistant Enterococcus faecium ATCC 700221 assessed as reduction of CFU using in vitro PK/PD model with human dosage regimen 600 mg every 12 hrs at 24 hrs; type: functional; method in brief: as §1
Staphylococcus aureus [8] = experiment: Bactericidal activity against vancomycin-intermediate Staphylococcus aureus Mu50 assessed as reduction of CFU using in vitro PK/PD model with human dosage regimen 120 mg every 12 hrs after 24 hrs; type: functional; method in brief: as §1
Staphylococcus aureus [9] = experiment: Bactericidal activity against vancomycin-intermediate Staphylococcus aureus Mu50 assessed as reduction of CFU using in vitro PK/PD model with 120 mg/24 hr continuous infusion simulated regimen after 48 hrs; type: functional; method in brief: as §2
Enterococcus faecium [10] = experiment: Bactericidal activity against vancomycin-resistant Enterococcus faecium ATCC 700221 assessed as reduction of CFU using in vitro PK/PD model with 120 mg/24 hr continuous infusion simulated regimen after 48 hrs; type: functional; method in brief: as §1
Staphylococcus aureus [11] = experiment: Antibacterial activity against methicillin-resistant Staphylococcus aureus ATCC 43300 using in vitro PK/PD model with 120 mg/24 hr continuous infusion simulated regimen after 72 hrs; type: functional; conditions: ATCC 43300, 72 h
Staphylococcus aureus [12] = experiment: Antibacterial activity against heteroresistant vancomycin-intermediate Staphylococcus aureus Mu3 using in vitro PK/PD model with 120 mg/24 hr continuous infusion simulated regimen after 72 hrs; type: functional; conditions: Mu3, 72 h
Staphylococcus aureus [13] = experiment: Area under population analysis profile for methicillin-resistant Staphylococcus aureus using in vitro PK/PD model relative to growth control with 120 mg/24 hrs continuous infusion regimen after 72 hrs; type: functional
Method in brief: (§3)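 Bacteria recovered after 72 h of a 2.0-μg/ml continuous infusion in a flow-through BHI model (duplicates). 50 μl of a 0.5 McFarland suspension or dilutions were spiral-plated on BHI agar with linezolid 0–5 μg/ml and incubated 35°C for 48 h; counting limit 20 CFU/ml. Area under the log10 CFU/ml vs concentration curve (trapezoidal) is compared with the 72-h growth control.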

Staphylococcus aureus [14] = experiment: Area under population analysis profile for heteroresistant vancomycin-intermediate Staphylococcus aureus Mu3 using in vitro PK/PD model relative to growth control with 120 mg/24 hrs continuous infusion regimen after 72 hrs; type: functional; method in brief: as §3
Staphylococcus aureus [15] = experiment: Area under population analysis profile for vancomycin-intermediate Staphylococcus aureus Mu50 using in vitro PK/PD model relative to growth control with 120 mg/24 hrs continuous infusion regimen after 72 hrs; type: functional
Enterococcus faecium [16] = experiment: Area under population analysis profile for vancomycin-resistant Enterococcus faecium ATCC 700221 using in vitro PK/PD model relative to growth control with 120 mg/24 hrs continuous infusion regimen after 72 hrs; type: functional; method in brief: as §3

CC(=O)NC[C@H]1CN(c2ccc(N3CCOCC3)c(F)c2)C(=O)O1 [LINEZOLID]
MIC (Enterococcus faecium [1]): 2 µg/mL (≈ 5.93 µM) | half-life at 12 h [2]: 5.32 h | half-life at 12 h [3]: 5.32 h | log10CFU/ml (Staphylococcus aureus [4]): 3.9 | log10CFU/ml (Staphylococcus aureus [5]): 3.1 | log10CFU/ml (Staphylococcus aureus [6]): 3.3 | log10CFU/ml (Enterococcus faecium [7]): 3.8 | log10CFU/ml (Staphylococcus aureus [8]): >3 | log10CFU/ml (Staphylococcus aureus [9]): >3 | log10CFU/ml (Enterococcus faecium [10]): >3 | MIC (Staphylococcus aureus [11]): ≥ 8 µg/mL | MIC (Staphylococcus aureus [12]): ≥ 8 µg/mL | AUPAP (Staphylococcus aureus [13]): 178% | AUPAP (Staphylococcus aureus [14]): 70.2% | AUPAP (Staphylococcus aureus [15]): 90.2% | AUPAP (Enterococcus faecium [16]): 40%
